# Test results as given in ChEMBL document CHEMBL4513216, “Probing the Open Global Health Chemical Diversity Library for Multistage-Active Starting Points for Next-Generation Antimalarials” (ACS Infect Dis, 2020).
# Assay: Toxicity liver stage against HepG2, at 10uM
# Assay type: cell-based
# Set-up: test concentration 10 uM, cell line HepG2-A16-CD81EGFP
# Details: human, HepG2-A16-CD81EGFP cells; read-out: INHIBITION
# Summary of the method: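 Uninfected HepG2-A16-CD81EGFP cells, 3 × 10^3 per well, 1536-well, plated on prespotted compound at 10 μM final, parasite-free screening media added to match infected plates; puromycin 10 μM positive, DMSO 0.5% negative; run in parallel with 48 h PbLuc assay at 37 °C, 5% CO2; viability by CellTiter-Glo luminescence, normalized to controls.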
row,Structure (SMILES),cytotoxicity at 10 µM [%]
1,O=C1CSC(c2ccc3c(c2)OCO3)c2cnn(C3CCCCC3)c2N1 (stereo not given),-6.06
2,COc1ccc(CN2CCOC[C@H]2c2nc(-c3ccncc3)c[nH]2)cc1,-0.588
3,COC(=O)c1cccc(C(=O)NCc2ccc(C)o2)n1,11.5
4,CN(C)CCCNC(=O)c1nc(Cc2c(Cl)cccc2Cl)no1,-0.31
5,CN(C)S(=O)(=O)N1CCC(c2nnc(C(F)(F)F)o2)CC1,3.79
6,O=C(CN1C(=O)CCC1=O)N1CCC(S(=O)(=O)Cc2ccco2)CC1,3.79
7,CCOCC(=O)NCC1Cn2nnc(-c3cccc(F)c3)c2CO1 (stereo not given),-1.29
8,O=C(NCC1CC1)C1=NOC2(CCN(Cc3ccsc3)C2)C1 (stereo not given),1.47
9,Cn1cc(CN2CC[C@H]3OCC[C@@H](C(=O)Nc4cnccn4)[C@@H]3C2)cn1,4.12
10,COc1ccc(C)cc1NC(=O)Nc1cnc(N2CCN(C)CC2)nc1,5.06
11,CCC1=NC(SCC(=O)c2ccc(C)cc2)c2cc(CC)sc2N1 (stereo not given),9.76
12,CCCN(CCC)C(=O)Cn1c(SC)nc2ccsc2c1=O,3.88
13,CC(C)C(NC(=O)c1cnc(N2CCOCC2)nc1)c1cccs1 (stereo not given),9.71
14,COCCN1CCN(c2nc(O)cc(Cc3ccccc3F)n2)CC1,-4.52
15,c1cc(-c2cnc(C3CCNCC3)cn2)n[nH]1,-2.78
16,Cc1nccn1CCC1CCN(C(C)C)CC1,-20.7
17,Cn1c(CN2CCOC(CCc3ccncn3)C2)nc2ccccc21 (stereo not given),-4.42
18,c1cc(-c2nnc(C3CCCN(CC4CCCCC4)C3)o2)ccn1 (stereo not given),-12.1
19,Cc1nn(C)cc1CN1CCc2c(nc(-c3ccccn3)[nH]c2=O)C1,-32.1
20,Cc1cc(C)cc(-c2cccc(CC3(C(=O)O)CCOCC3)c2)c1,-4.04
21,Cc1noc(C)c1CN1CCCCC1c1nc(-c2ccccc2)no1 (stereo not given),-44
22,Cc1ccc(-c2nc(CC(=O)NCC3CCCN(C(C)C)C3)cs2)o1 (stereo not given),-53.2

row,Structure (SMILES),cytotoxicity at 10 µM [%]
1,Cc1cc(C)n2cc(CN3CCC(N4CCN(C)C4=O)CC3)nc2n1,3.66
2,NC(=O)CSCC(=O)NC1(c2cccc(Cl)c2)CC1,-16.4
3,Cc1cc(C)n(CC2CCCN2Cc2cccc(C#N)c2)n1 (stereo not given),11.2
4,O=C(Nc1cc(C(F)(F)F)c[nH]c1=O)C1CCCN1 (stereo not given),-7.33
5,Cc1cc(C)n(CCCNC(=O)NCc2c(C)cc(C)[nH]c2=O)n1,-1.12
6,COc1ccc(OCc2nc3cc4c(cc3c(=O)o2)OCCCO4)cc1,5.73
7,Cc1cc(CNCC2CCCN(C(=O)OC(C)(C)C)C2)no1 (stereo not given),6.22
8,CC(C)c1noc(CCCC(=O)N2CCN(C)CC2c2ccccc2)n1 (stereo not given),-2.89
9,Cc1nn(C)c(C)c1OCC(=O)NCc1cccc(C(=O)O)c1,-3.83
10,COCC(=O)N1CCN(Cc2csc(-c3ncccn3)n2)CC1,-11.3
11,Cc1ccc(C(=O)N(C)Cc2ccc(Br)o2)c(=O)[nH]1,8.6
12,Cc1ccc(NC(=O)CNc2ccccc2C(N)=O)c(C)c1,1.15
13,O=C(c1ccc(=O)[nH]n1)N1CCc2ccccc21,37.9
14,COc1c(C(=O)N2CCOC(c3cccs3)C2)c(C)nn1C (stereo not given),-0.43
15,CCN(c1cccc(F)c1)S(=O)(=O)c1cc(C(=O)O)cc2c1CCC2,10.5
16,CC(Cc1ccco1)NC(=O)CCn1cccn1 (stereo not given),-6.19
17,Cc1cccc(C2CCCCN2C(=O)CCCS(C)(=O)=O)c1C (stereo not given),4.96
18,CC(CNC(=O)C1(c2ccc(F)cc2)CC1)CN1CCCC1=O (stereo not given),-8.26
19,Cc1cc(N2CCC(NC(=O)CCc3ccco3)CC2)nc(C)n1,-14.3
20,CCc1cnccc1C(=O)NC1CCN(C(=O)C2CCCCC2)CC1,3.51
21,Cc1nnc(CN2CCCC2c2ccc(C(C)(C)C)cc2)o1 (stereo not given),-8.48
22,Cc1cccc2c1C(=O)NC1(CCOCC1)N2,-42.3

row,Structure (SMILES),cytotoxicity at 10 µM [%]
1,COCC(=O)NC1(c2cccc(C(F)(F)F)c2)CCC1,-50
2,COC(C)(C)CC(C)NC(=O)NC1CCN(Cc2ccccn2)CC1 (stereo not given),4.83
3,CCc1nnsc1C(=O)N(C)Cc1ccc(Br)o1,-48.8
4,CCS(=O)(=O)NCCCNC(=O)N(C)C(C)c1ccccn1 (stereo not given),7.31
5,Cc1noc(Cl)c1CCC(=O)N1CCCCC1Cn1cccn1 (stereo not given),-12.6
6,O=C(c1ccoc1)N1CCCn2cnc(COCC3CC3)c2C1,2.47
7,Cc1cncc(C(=O)N2Cc3ccccc3C3(CCN(C)CC3)C2)c1,4.37
8,Cc1ccc(C(=O)N2C[C@H]3CCC[C@@]3(COCc3cccnc3)C2)s1,3.24
9,CCN(CC)C(=O)Cn1cc(C(=O)NCCc2nc(C)c(C)s2)nn1,2.22
10,OCC1CCCCN1CCn1ccnc1-c1nc2ccccc2[nH]1 (stereo not given),8.89
11,CN(Cc1ccc(-n2cccn2)cc1)Cc1ncc[nH]1,1.79
12,Cc1cccc2sc(NC(=O)CN3CCCC4(CC3)CNC(=O)O4)nc12 (stereo not given),-4.26
13,c1cc2c(cc1-c1noc3c1CN(C1CCC1)CC3)OCO2,-18.4
14,Fc1ccc(CC2CCN(Cc3nccs3)CC2)cc1,-2.87
15,CCc1cc(C(C)Nc2nc(-c3cccnc3)nc3c2CNC3)on1 (stereo not given),16.9
16,Cc1c[nH]c(CN2CCCCC2CCN(C)C)c(C)c1=O (stereo not given),-2.97
17,CC[C@@H](c1ccccc1)n1c(CCN)n[nH]c1=O,5.33
18,CN(CCCc1cnn(C)c1)C(=O)C1CCN(C(=O)C2CCC2)CC1,-11.6
19,O=C(O)[C@@]12CN(c3cnccn3)C[C@@H]1CN(C1CCCC1)C2,-10.3
20,CN(Cc1cccnc1)c1nccc(N2CCN[C@H]3CS(=O)(=O)C[C@H]32)n1,5.82
21,C[C@@H]1CN(S(=O)(=O)N2CCCC2)CC[C@@]1(O)C1CCOCC1,4.49
22,CN(CCO)Cc1nnc(C2CCN(C(=O)C3CCOCC3)CC2)n1C,2.01

row,Structure (SMILES),cytotoxicity at 10 µM [%]
1,O=C1[C@@H]2CN(c3ncccc3Cl)C[C@]2(C(=O)O)CN1CC1CC1,1.04
2,O=C(Cn1nnc(-c2ccc(F)cc2)n1)N1CCOCC(O)C1 (stereo not given),10.9
3,CC(C)=CCN1CCC2(CC1)CC(=O)N(Cc1cc(F)cc(F)c1)C2,0.308
4,CC(=O)N[C@H]1CCN(c2nc(C)nc3c2c(C)nn3C)C1,4.61
5,O=C1NCCCc2[nH]c(-c3nc(C4CC4)no3)nc21,-5.74
6,CC(C)CC(O)C1CCN(Cc2cnc(-c3cccs3)nc2)CC1 (stereo not given),-3.18
7,CN1CCc2[nH]cnc2C12CCN(Cc1ccc(S(C)(=O)=O)cc1)CC2,-3.72
8,CC(C)c1cc(C(=O)N2C[C@@H](C)[C@](O)(C3CC3)C2)[nH]n1,16.3
9,CNc1cc(C)nc(N2C[C@@H](C(=O)O)[C@H](C3CC3)C2)n1,-0.147
10,COc1ncc(-c2c(C#N)c(N)nc3c2CCc2[nH]ccc2-3)cn1,6.47
11,Cn1nc(C2CN(C(=O)c3cscn3)C2)c2nccnc21,2.21
12,Cc1nccc(CN2CC[C@H](Oc3cccc(F)c3)[C@@](C)(O)C2)n1,2.84
13,COc1c(C2CCCN2C(=O)c2cscn2)c(C)nn1C (stereo not given),5.77
14,COCCc1noc(CN2CCCC2Cn2cccn2)n1 (stereo not given),-0.206
15,COc1ccc(-n2ccc(C(=O)NCCN3CCC(C)CC3)n2)cc1,-6.48
16,Cc1cc(C[S+]([O-])CC(=O)NCc2ccccc2)no1 (stereo not given),-2.13
17,Cc1nc(C)n(CC2CCCCN2Cc2nc3ccccc3o2)n1 (stereo not given),-6.8
18,Cc1cc(NC(=O)CN2CCCC2Cn2nc(C)nc2C)n(C)n1 (stereo not given),-2.49
19,CCCNC(=O)C(C)N1CCC(C(=O)Nc2cnn(CC)c2)CC1 (stereo not given),-5.36
20,c1sc(C2CCCCC2)nc1CN1CCn2c(nnc2C2CC2)C1,-6.61
21,CN(C)c1ccc(C(=O)NCCCNc2ccc(C(F)(F)F)cn2)cc1,-7.66
22,CC(C)(C)c1noc(CN2CCCCC2Cn2cncn2)n1 (stereo not given),-2.4

row,Structure (SMILES),cytotoxicity at 10 µM [%]
1,O=C(CN1CCc2c(ncn2C2CC2)C1)NC1CCN(C2CC2)CC1,-8.44
2,CC(C(=O)NCc1cccc(N2CCCC2=O)c1)S(C)(=O)=O (stereo not given),2.66
3,COCCCC(=O)NS(=O)(=O)c1ccc2c(c1)OCCCO2,-2.77
4,Cc1nccn1C1CCCN(C(=O)c2ccc3c(c2)nnn3C)C1 (stereo not given),-7.89
5,Cc1nnc(NCc2cccnc2N(C)C)c(C#N)c1C,-4.94
6,Cc1ccccc1CN1CCN(Cc2nccn2C)CC1,-10.1
7,Cc1ncc2c(n1)CCN(Cc1nc3ccccc3o1)C2,1.66
8,CC(NC(=O)CCOc1ccccc1Cl)c1nnc2n1CCC2 (stereo not given),-6.46
9,CC(NC(=O)CCn1cncn1)c1nnc2n1CCCCC2 (stereo not given),-9.26
10,Cc1cnn(CC2CCCN2c2nn3cc(C)nc3s2)c1 (stereo not given),-2.84
11,Cc1ccc(OCCCNC(=O)NC(C)c2nncn2C)cc1 (stereo not given),-3.83
12,Cc1cc(-c2cnn(CCNC(=O)c3cccnc3)c2C2CC2)on1,0.565
13,c1ccc(NCc2cn3c(n2)CN(Cc2cccnc2)CC3)nc1,1.52
14,O=C(CCC1CCCC1)NCCn1nc(C2CCNC2)c2cccnc21 (stereo not given),-2.83
15,CCS(=O)(=O)NC[C@]12COC[C@H]1CN(Cc1cccc(OC)c1)C2,-6.23
16,O=C(N1CCOCC1)[C@@]12CCO[C@@H]1CCN(C1CCOCC1)C2,5.83
17,CC(C)N1CCO[C@H]2CN(C(=O)c3ccoc3)C[C@H]21,-0.207
18,CC(C)N(C)Cc1ncn2c1CN(S(=O)(=O)c1cccs1)CCC2,3.62
19,O=C(C1CCCC1)N1CCC2(CC1)COCCN2CC1CC1,5.01
20,O=C(c1ccccn1)N1Cc2nccn2CC(CN2CCOCC2)C1 (stereo not given),2.16
21,COc1ccc(F)c(-c2ncccc2C(=O)N2C[C@@H]3CC[C@H]2C3)c1,-6.12
22,COCCN1C(=O)[C@@H]2CC[C@H]1CN(S(=O)(=O)c1ccc(C#N)cc1)C2,-2.59
